Series [1] has as its system Candida albicans. Put plainly: Antibiofilm activity against Candida albicans SC5314 after 48 hrs by XTT assay. The class given is functional. As to conditions: SC5314, 48 h. Put shortly: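 SC5314 grown overnight in BHI at 37 °C, then washed in PBS and resuspended in RPMI-1640 buffered to pH 7.0 with 0.17 M MOPS. Cells at 2.5×10^3 cells mL^-1 were incubated 48 h at 37 °C with compounds (2 mM DMSO stocks; DMSO ≤2% v/v final). Wells were washed twice with PBS and refilled with fresh medium. Biofilm was read by XTT (0.1 mg mL^-1, 1 h, 37 °C) at A492. Triplicate, three separate occasions.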

The test system of series [2] is Candida albicans. Description: Induction of cell killing in Candida albicans SC5314 up to 100 uM after 48 hrs by XTT assay. In outline: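 Growth assay based on CLSI M27-A3, modified. SC5314 was precultured overnight in BHI at 37 °C, washed in PBS (pH 7.4) and resuspended at 2.5×10^3 cells mL^-1 in RPMI-1640/MOPS (pH 7.0). Compounds came from 2 mM DMSO stocks (DMSO ≤2% v/v final). After 48 h at 37 °C, viability was read by XTT (0.1 mg mL^-1, 1 h) at A492. MIC = lowest concentration giving ≥85% loss of metabolic activity. Triplicate, three occasions.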

What is called IC50 is the concentration that gives 50% inhibition.

As to `CCCCCCC[C@@H]1CC(=O)N[C@H](CC(C)C)C(=O)N[C@@H](CO)C(=O)N[C@@H]([C@@H](C)O)C(=O)N[C@H](Cc2ccccc2)C(=O)N[C@@H]([C@@H](C)CC)C(=O)O1`, the 50% inhibitory concentration (IC50) in the series on Candida albicans [1] turned out to be 7.7 µM. The Activity result with Candida albicans [2] was “Non-Toxic”.
The matching figures for `CCCCCCC[C@@H]1CC(=O)N[C@H](CC(C)C)C(=O)N[C@@H](CO)C(=O)N[C@@H]([C@@H](C)O)C(=O)N[C@H](Cc2ccc(O)cc2)C(=O)N[C@@H]([C@@H](C)CC)C(=O)O1`: 29.2 µM and “Non-Toxic”.
For the compound `CCCCC[C@@H]1CC(=O)N[C@H](CC(C)C)C(=O)N[C@@H](CO)C(=O)N[C@@H]([C@@H](C)O)C(=O)N[C@H](Cc2ccccc2)C(=O)N[C@@H]([C@@H](C)CC)C(=O)O1`, it took 13.4 µM to reach half-maximal inhibition in the series on Candida albicans [1] (IC50). Besides, in the series on Candida albicans [2], the Activity entry was “Non-Toxic”.
`CCCCCCC[C@@H]1CC(=O)N[C@H](CC(C)C)C(=O)N[C@@H](CO)C(=O)N[C@@H]([C@@H](C)O)C(=O)N[C@H](Cc2ccccc2)C(=O)N[C@@H](C(C)C)C(=O)O1` registered an IC50 with Candida albicans [1] of 59.8 µM. Moreover, in the series on Candida albicans [2], the Activity result was “Non-Toxic”.

The values are drawn from ChEMBL document CHEMBL4052611, “Opportunistic Sampling of Roadkill as an Entry Point to Accessing Natural Products Assembled by Bacteria Associated with Non-anthropoidal Mammalian Microbiomes” (J Nat Prod, 2017).
